{
  "source": "paper PMC3842382",
  "about": "(Journal of medicinal chemistry, 2013)",
  "key": {"mice [1]": {"test_system": "mice", "conditions": "cited from earlier work"}, "mice [2]": {"test_system": "mice", "assay": "Maximal electroshock seizure", "format": "in vivo", "conditions": "Mus musculus, ip, read-out: MES ED50"}, "mice [3]": {"test_system": "mice", "assay": "iv Metrazol test", "format": "in vivo", "conditions": "ip, 25 mg/kg and 81 mg/kg"}, "[4]": {"test_system": "Na+ currents in mouse CAD cells", "assay": "Whole-cell patch-clamp electrophysiology of Na+ currents in CAD cells", "format": "cell-based"}, "[5]": {"test_system": "Na+ currents in rat embryonic cortical neurons", "assay": "Whole-cell patch-clamp electrophysiology of Na+ currents in cortical neurons", "format": "cell-based", "conditions": "20 μM", "in_short": "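Cortical neurons from embryonic day 19 rat cortices were cultured 7–10 days in vitro. Whole-cell voltage clamp was run at room temperature in external solution containing 100 mM NaCl, TEA-Cl, CdCl2, NiCl2 and 4-AP (HEPES, pH 7.3), with 20 μM test compound or 0.1% DMSO control. Slow inactivation was read as the fraction of current available at −50 mV. V1/2 and k came from Boltzmann fits to individual recordings, averaged as mean ± SEM.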"}, "[6]": {"test_system": "Na+ currents in mouse CAD cells", "conditions": "cited from earlier work"}, "mice [7]": {"test_system": "mice", "conditions": "ip; cited from earlier work"}, "rat": {"test_system": "rat", "conditions": "oral; cited from earlier work"}},
  "data": [
    {"smiles": "COC[C@@H](NC(C)=O)C(=O)NCc1ccccc1", "note": "[Compound 1, Lacosamide]", "values": [
      {"measurement": "anticonvulsant activity in scMet model", "setting": "mice [1]", "result": "did not display anticonvulsant activity"}
    ]},
    {"smiles": "Cl.NCc1ccc(-c2ccccc2)cc1", "note": "[Compound 2, (Biphenyl-4-yl)methylammonium Chloride]", "values": [
      {"measurement": "ED50", "setting": "mice [2]", "result": "30 to 100", "unit": "mg/kg"}
    ]},
    {"smiles": "Cl.NCc1ccc(-c2cccc(OC(F)(F)F)c2)cc1", "note": "[Compound 8, (3′-Trifluoromethoxybiphenyl-4-yl)methylammonium Chloride]", "values": [
      {"measurement": "seizure threshold vs control group", "setting": "mice [3]", "result": "no statistical difference from the control group"},
      {"measurement": "effect on Na+ channel steady-state activation", "setting": "[4]", "result": "did not affect"},
      {"measurement": "effect on slopes of fast inactivation", "setting": "[4]", "result": "not affected"},
      {"measurement": "frequency (use)-dependent inhibition of Na+ currents", "setting": "[4]; 10 μM, 10 Hz", "result": "did not exhibit"},
      {"measurement": "effect on steady-state activation (V1/2 and k)", "setting": "[5]", "result": "unchanged"},
      {"measurement": "frequency (use)-dependent inhibition of Na+ currents", "setting": "[5]", "result": "did not exhibit"},
      {"measurement": "extent of slow inactivation (fraction of current available at −50 mV)", "setting": "[5]; vehicle DMSO 0.41", "result": "0.17 ± 0.03"},
      {"measurement": "change in slope values of fast inactivation", "setting": "[5]; vs control", "result": "no commensurate significant changes"},
      {"measurement": "hyperpolarizing shift of V1/2 of steady-state fast inactivation", "setting": "[5]; vs control", "result": "~15.7", "unit": "mV"}
    ]},
    {"smiles": "NCc1ccc(OCc2cccc(F)c2)cc1", "note": "[Compound 22]", "values": [
      {"measurement": "effect on fast inactivation", "setting": "[6]", "result": "affected fast inactivation"},
      {"measurement": "frequency (use)-dependent blockage of Na+ currents", "setting": "[6]", "result": "displayed frequency (use)-dependent blockage"}
    ]},
    {"smiles": "CCC1(c2ccccc2)C(=O)NC(=O)NC1=O", "note": "[phenobarbital]", "values": [
      {"measurement": "MES ED50", "setting": "mice [7]", "result": "22 [1.0] (15-23) mg/kg"},
      {"measurement": "MES ED50", "setting": "rat", "result": "9.1 [5.0] (7.6-12) mg/kg"}
    ]},
    {"smiles": "CCCC(CCC)C(=O)O", "note": "[valproate]", "values": [
      {"measurement": "MES ED50", "setting": "mice [7]", "result": "270 [0.25] (250-340) mg/kg"},
      {"measurement": "MES ED50", "setting": "rat", "result": "490 [0.5] (350-730) mg/kg"}
    ]}
  ]
}
